# Paper PMC9589333 (ERJ Open Research, 2022)
# Legend:
# [1] = Phase Ic study: pharmacokinetics of BI 1015550 in plasma; type: in vivo, human
# Outline: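 IPF patients received oral 18 mg twice daily. Plasma Cmax and AUCτ,1 were taken after the first dose on day 1, and Cmax,ss and AUCτ,ss after the morning dose on day 14. Accumulation ratios were calculated as steady-state over single-dose values. Results are reported as geometric mean with gCV.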
# [2] = tested on: patients with idiopathic pulmonary fibrosis; assay: Phase Ic study: exploratory lung function efficacy endpoints; type: in vivo, human; settings: IPF, 18 mg twice daily
# human lung fibroblast = settings: in vitro; cited from earlier work
# [3] = Phase I study: pharmacokinetics of BI 1015550 in plasma and urine; type: in vivo, human; settings: for AUCτ,1 / Cmax / RA,AUC (accumulation ratio) / RA,Cmax (accumulation ratio) / AUCτ,ss / CLR,0–120 (renal clearance) / fe0–120 (fraction excreted unchanged in urine 0–120 h) / AUC0−∞: gMean; for AUCτ,ss: steady state
# Outline: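 Oral test compound was given to healthy males as single doses (36 or 48 mg, fasted) or 6 or 12 mg twice daily (fed). Twice-daily dosing was a morning dose on day 1, none on day 2 (34-h sampling), days 3–13 twice daily, and a morning dose on day 14. Read-outs were plasma Cmax, AUC0–∞, first-dose and steady-state AUCτ, accumulation ratios and 0–120 h urinary excretion, reported as gMean with gCV.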
# [4] = tested on: patients with idiopathic pulmonary fibrosis; assay: Phase Ic study; type: in vivo, human
# Outline: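 Randomised, double-blind, placebo-controlled within-dose-group study at 11 European sites. Patients with IPF, aged ≥40 years, had no nintedanib or pirfenidone within 30 days and none planned. Dosing was oral, 18 mg twice daily, for up to 12 weeks, reduced to 4 weeks by amendment. Drug-related AEs were graded mild, moderate or severe. ECG, laboratory tests and suicidality were also assessed. Descriptive statistics only.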
# healthy male subjects = assay: Phase I study; type: in vivo, human; settings: for Body weight, mean±SD change from baseline: placebo 0.21±1.06
# Outline: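 Healthy males aged 18–45 years with BMI 18.5–29.9 kg·m−2, partially randomised to oral test compound or matching placebo. Single doses were 36 or 48 mg, fasted and patient-blinded. Twice-daily doses were 6 or 12 mg over 14 days, fed and double-blind. Drug-related AEs were graded mild, moderate or severe. ECG, laboratory tests and, for multiple dosing, suicidality were also assessed. Descriptive statistics only.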
# [5] = after single and multiple oral administration
# [6] = IPF, 18 mg twice daily, placebo 40.0%
smiles,measurement,setting,value
[O-][S+]1CCc2nc(N3CCC(c4ncc(Cl)cn4)CC3)nc(NC3(CO)CCC3)c21 (centres unmarked) [BI 1015550],"Exposure predictions (AUC0-24,ss) versus predefined exposure threshold",[1]; 24 mg twice-daily dose group (not dosed),exceeded the predefined exposure threshold
same,Administrations until 95% of the steady-state concentration was reached,"[1]; IPF, 18 mg twice daily",approximately five
same,Accumulation ratio based on AUCτ,"[1]; gMean, IPF, 18 mg twice daily",1.87
same,Accumulation ratio based on Cmax,"[1]; gMean, IPF, 18 mg twice daily",1.66
same,"AUCτ,1","[1]; gMean, IPF, 18 mg twice daily, day 1 after first dose, n=10, gCV 18.2%",1.99 µM·h
same,Cmax,"[1]; gMean, IPF, 18 mg twice daily, day 1 after first dose, n=10, gCV 23.1%",277 nM
same,"AUCτ,ss","[1]; gMean, IPF, 18 mg twice daily, day 14 steady state, n=10, gCV 49.5%",3.72 µM·h
same,Difference in pharmacokinetic parameters between healthy volunteers and patients with IPF,[1]; in vivo,no difference
same,Effect on lung function parameters,[2]; over the course of the trial,no clear effect
same,Trend towards a slight reduction in FVC over time (seen in placebo group),[2]; data not shown,not observed
same,Human lung fibroblast proliferation,human lung fibroblast,inhibition
same,Myofibroblast transformation,human lung fibroblast,inhibition
same,Dose proportionality of AUC,[3]; 36 mg to 48 mg single dose and 6 mg to 12 mg twice daily,dose-proportional increase in AUC
same,Median time from last dosing to the maximum measured concentration,[3]; [5],1.25 to 1.52 h
same,Terminal half-lives,[3]; [5],16 to 27 h
same,"AUCτ,1","[3]; MRD 6 mg twice daily, after first dose, fed, n=8, gCV 24.8%",0.564 µM·h
same,Cmax,"[3]; MRD 6 mg twice daily, after first dose, fed, n=8, gCV 28.2%",103 nM
same,"RA,AUC (accumulation ratio)","[3]; MRD 6 mg twice daily, fed, n=8, gCV 9.91%",1.85
same,"RA,Cmax (accumulation ratio)","[3]; MRD 6 mg twice daily, fed, n=8, gCV 35.0%",1.60
same,"AUCτ,ss","[3]; MRD 6 mg twice daily, fed, n=8, gCV 25.7%",1.05 µM·h
same,"AUCτ,1","[3]; MRD 12 mg twice daily, after first dose, fed, n=8, gCV 15.9%",1.37 µM·h
same,Cmax,"[3]; MRD 12 mg twice daily, after first dose, fed, n=8, gCV 29.9%",229 nM
same,"RA,AUC (accumulation ratio)","[3]; MRD 12 mg twice daily, fed, n=8, gCV 14.8%",1.68
same,"RA,Cmax (accumulation ratio)","[3]; MRD 12 mg twice daily, fed, n=8, gCV 23.6%",1.52
same,"AUCτ,ss","[3]; MRD 12 mg twice daily, fed, n=8, gCV 15.8%",2.3 µM·h
same,"CLR,0–120 (renal clearance)","[3]; SRD 36 mg, fasted, n=4, gCV 21.5%",30.5^+ mL·min^−1
same,fe0–120 (fraction excreted unchanged in urine 0–120 h),"[3]; SRD 36 mg, fasted, n=5, gCV 45.2%",12.5^¶ %
same,Cmax,"[3]; SRD 36 mg, fasted, n=6, gCV 20.7%",710 nM
same,AUC0−∞,"[3]; SRD 36 mg, fasted, n=6, gCV 21.2%",5910 nmol·h/L
same,fe0–120 (fraction excreted unchanged in urine 0–120 h),"[3]; SRD 48 mg, fasted, n=4, gCV 13.4%",12.1^+ %
same,"CLR,0–120 (renal clearance)","[3]; SRD 48 mg, fasted, n=4, gCV 20.6%",25.2^+ mL·min^−1
same,AUC0−∞,"[3]; SRD 48 mg, fasted, n=5, gCV 17.2%",8700^¶ nmol·h·L^−1
same,Cmax,"[3]; SRD 48 mg, fasted, n=6, gCV 15.5%",955 nM
same,Steady state reached,[3]; multiple twice-daily administrations,≤ 6 days
same,Mean observed weight loss,"[4]; IPF patients treated for up to 12 weeks, placebo –1.18",–1.74 kg
same,12-lead ECG or vital signs,"[4]; IPF, 18 mg twice daily",no clinically relevant findings
same,C-reactive protein (laboratory tests),"[4]; IPF, 18 mg twice daily",slight increase
same,Deaths,"[4]; IPF, 18 mg twice daily",no reported deaths
same,Diarrhoea,"[4]; IPF, 18 mg twice daily",40.0%
same,Nasopharyngitis,"[4]; IPF, 18 mg twice daily",40%
same,"Severe AE (considered drug related, led to discontinuation)","[4]; IPF, 18 mg twice daily",one severe AE of insomnia
same,Suicidal ideation or behaviour (C-SSRS),"[4]; IPF, 18 mg twice daily",no cases
same,"Body weight, difference between the two treatment groups","[4]; IPF, 18 mg twice daily vs placebo",no notable difference
same,AE leading to discontinuation of study drug,"[4]; IPF, 18 mg twice daily, n=10",1 (10.0) n (%)
same,Investigator-defined drug-related AE,"[4]; IPF, 18 mg twice daily, n=10",9 (90.0) n (%)
same,Patients requiring or prolonging hospitalisation,"[4]; IPF, 18 mg twice daily, n=10",1 (10.0) n (%)
same,Patients with AESI (hepatic injury),"[4]; IPF, 18 mg twice daily, n=10",0 (0.0) n (%)
same,Patients with SAEs,"[4]; IPF, 18 mg twice daily, n=10",1 (10.0) n (%)
same,Patients with other significant AEs according to ICH E3,"[4]; IPF, 18 mg twice daily, n=10",1 (10.0) n (%)
same,Severe AEs,"[4]; IPF, 18 mg twice daily, n=10",1 (10.0) n (%)
same,Gastrointestinal disorders,[4]; [6],80.0%
same,Infections and infestations,[4]; [6],50.0%
same,Patients with drug-related AEs,"[4]; IPF, 18 mg twice daily, placebo 60.0%",90.0%
same,Subjects with any AE,"healthy male subjects; MRD 6 mg twice daily, n=8",2 (25.0) n (%)
same,Subjects with investigator-defined drug-related AEs,"healthy male subjects; MRD 6 mg twice daily, n=8",2 (25.0) n (%)
same,"Body weight, mean±SD change from baseline",healthy male subjects; MRD 6 mg twice daily,–1.21±0.43 kg
same,"Clinically relevant laboratory finding: increase in blood triglycerides, considered drug-related",healthy male subjects; MRD 12 mg twice daily,one subject
same,Subjects with any AE,"healthy male subjects; MRD 12 mg twice daily, n=8",5 (62.5) n (%)
same,Subjects with investigator-defined drug-related AEs,"healthy male subjects; MRD 12 mg twice daily, n=8",4 (50.0) n (%)
same,"Body weight, mean±SD change from baseline",healthy male subjects; MRD 12 mg twice daily,–1.34±1.61 kg
same,Suicidal ideation or behaviour (C-SSRS),healthy male subjects; MRD part,No incidence
same,Gastrointestinal disorders,"healthy male subjects; MRD part, placebo 12.5%",18.8%
same,Nervous system disorders (headache),"healthy male subjects; MRD part, placebo 12.5%",31.3%
same,Subjects with AEs,"healthy male subjects; MRD part, placebo 37.5%",43.8%
same,Subjects with any AE,"healthy male subjects; MRD total, n=16",7 (43.8) n (%)
same,Subjects with investigator-defined drug-related AEs,"healthy male subjects; MRD total, n=16",6 (37.5) n (%)
same,Subjects with any AE,"healthy male subjects; SRD 36 mg single dose, n=6",4 (66.7) n (%)
same,Subjects with investigator-defined drug-related AEs,"healthy male subjects; SRD 36 mg single dose, n=6",2 (33.3) n (%)
same,Subjects with any AE,"healthy male subjects; SRD 48 mg single dose, n=6",4 (66.7) n (%)
same,Subjects with investigator-defined drug-related AEs,"healthy male subjects; SRD 48 mg single dose, n=6",4 (66.7) n (%)
same,"Deaths, severe AEs, serious AEs, AEs of special interest or other significant AEs",healthy male subjects; SRD and MRD parts,no reported
same,ECG recordings or vital signs,healthy male subjects; SRD and MRD parts,no clinically relevant findings
same,Intensity of all AEs,healthy male subjects; SRD and MRD parts,mild or moderate
same,Gastrointestinal disorders,"healthy male subjects; SRD part, placebo 16.7%",25.0%
same,Nervous system disorders (headache and dizziness),"healthy male subjects; SRD part, placebo 16.7%",41.7%
same,Subjects with AEs,"healthy male subjects; SRD part, placebo 16.7%",66.7%
same,Subjects with any AE,"healthy male subjects; SRD total, n=12",8 (66.7) n (%)
same,Subjects with investigator-defined drug-related AEs,"healthy male subjects; SRD total, n=12",6 (50.0) n (%)
same,Subjects with drug-related AEs,"healthy male subjects; multiple doses (MRD total), placebo 12.5%",37.5%
same,Subjects with drug-related AEs,"healthy male subjects; single dose (SRD total), placebo 16.7%",50.0%
